Results on 6 molecules are retold here after ChEMBL document CHEMBL5335788, “Synthesis and evaluation of aromatic BDSF bioisosteres on biofilm formation and colistin sensitivity in pathogenic bacteria” (Eur J Med Chem, 2023).

Active and inactive are the calls of the source. The calls are words filed in the database; no cut-off is given here.

Data set [1] concerns Acinetobacter baumannii. As to the kind of experiment: Antimicrobial activity against Acinetobacter baumannii ATCC 15308 assessed as microbial growth inhibition at 50 uM incubated for 20 hrs by broth microdilution method. It is filed as functional, organism-based. Summed up:
(§1)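 Overnight cultures in cation-adjusted Mueller-Hinton broth, subcultured 1:100; log-phase cells at final 1×10^5 cfu/mL exposed to sulfonamide at final 0.05 mM (from 10 mM DMSO stock) for 20 h at 37 °C. OD550 read after shaking. Growth expressed as percent of 0.5% DMSO control wells. Screened at least twice.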
For orientation: In broth dilution the organism is exposed to a series of concentrations in liquid medium.

For data set [2], the system named is Burkholderia multivorans. Briefly: Potentiation of colistin-induced antibacterial activity against Burkholderia multivorans B10 assessed as colistin MIC at 50 uM incubated for 20 hrs by susceptibility testing (Rvb > 128 ug/ml). It is filed as functional. The method, boiled down:
(§2)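 Colistin MIC by broth microdilution in cation-adjusted Mueller-Hinton broth, log-phase cells at final 5×10^5 cfu/mL. Two-fold colistin dilutions in duplicate with sulfonamide at final 0.05 mM (from 10 mM DMSO stock); 20 h at 37 °C. OD550 read. MIC taken as the lowest colistin level reducing growth ≥80% versus growth control. At least two replicates.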

Data set [3] in a line: Toxicity in Galleria mellonella larva assessed as larval survival at 50 uM.
The test system of data set [4] is Burkholderia cepacia. Briefly: Potentiation of colistin-induced antibacterial activity against Burkholderia cepacia R6193 assessed as colistin MIC at 50 uM incubated for 20 hrs by susceptibility testing (Rvb > 256 ug/ml). It is filed as functional. Summed up: as §2
Data set [5] deals with Stenotrophomonas maltophilia. Briefly: Potentiation of colistin-induced antibacterial activity against Stenotrophomonas maltophilia K279a assessed as colistin MIC at 50 uM incubated for 20 hrs by susceptibility testing (reference value: 2 to 8 ug/ml). It is filed as functional. The method, boiled down: as §2
Data set [6] relates to Pseudomonas aeruginosa. Briefly: Antimicrobial activity against Pseudomonas aeruginosa PAO1 assessed as microbial growth inhibition at 50 uM incubated for 20 hrs by broth microdilution method. It is filed as functional, organism-based. The method, boiled down:
as §1

Data set [7] concerns Stenotrophomonas maltophilia. As to the kind of experiment: Inhibition of biofilm formation in Stenotrophomonas maltophilia K279a clinical isolate of rpf-1 subpopulation at 0.05 mM incubated for 24 hrs by crystal violet method. It is filed as functional, organism-based. Summed up:
(§3)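 Crystal violet assay in LB: log-phase bacteria at final 1×10^5 cfu/mL with sulfonamide at final 0.05 mM, 24 h at 37 °C. Biomass read at OD620, then wells washed, biofilm heat-fixed 65 °C 15 min, stained 0.1% crystal violet 15 min, dye eluted in 30% acetic acid, OD550 read. Neat DMSO control taken as 100%. Duplicates, at least two independent experiments; one-way ANOVA.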

The test system of data set [8] is Burkholderia multivorans. As to the kind of experiment: Antimicrobial activity against Burkholderia multivorans B10 assessed as microbial growth inhibition at 50 uM incubated for 20 hrs by broth microdilution method. It is filed as functional, organism-based. Summed up: as §1
Data set [9] has as its system Burkholderia multivorans. As to the kind of experiment: Inhibition of biofilm formation in Burkholderia multivorans B10 at 0.05 mM incubated for 24 hrs by crystal violet method relative to control. It is filed as functional. The following applies: B10, 24 h. The method, boiled down: as §3
Data set [10] relates to Acinetobacter baumannii. Briefly: Potentiation of colistin-induced antibacterial activity against Acinetobacter baumannii ATCC 15308 assessed as colistin MIC at 50 uM incubated for 20 hrs by susceptibility testing (reference value: 0.25 to 0.5 ug/ml). It is filed as functional. The method, boiled down:
as §2

The test system of data set [11] is Escherichia coli. Briefly: Inhibition of biofilm formation in Escherichia coli ATCC 9637 at 0.05 mM incubated for 24 hrs by crystal violet method relative to control. It is filed as functional. The following applies: ATCC 9637, 24 h. The method, boiled down:
as §3

The test system of data set [12] is Pseudomonas aeruginosa. As to the kind of experiment: Potentiation of colistin-induced antibacterial activity against Pseudomonas aeruginosa assessed as colistin MIC at 50 uM incubated for 20 hrs by susceptibility testing (reference value: 1 to 2 ug/ml). It is filed as functional. The method, boiled down:
as §2

Data set [13] deals with Stenotrophomonas maltophilia. As to the kind of experiment: Antimicrobial activity against Stenotrophomonas maltophilia K279a assessed as microbial growth inhibition at 50 uM incubated for 20 hrs by broth microdilution method. It is filed as functional, organism-based. The method, boiled down: as §1
In data set [14] the test system is Pseudomonas aeruginosa. As to the kind of experiment: Inhibition of biofilm formation in Pseudomonas aeruginosa PAO1 at 0.05 mM incubated for 24 hrs by crystal violet method. It is filed as functional, organism-based. The method, boiled down:
as §3

The subject of another data set is Burkholderia cenocepacia. As to the kind of experiment: Potentiation of colistin-induced antibacterial activity against Burkholderia cenocepacia 289 assessed as colistin MIC at 50 uM incubated for 20 hrs by susceptibility testing (Rvb > 256 ug/ml). It is filed as functional. The method, boiled down: as §2
Data set [15] has as its system Escherichia coli. As to the kind of experiment: Antimicrobial activity against Escherichia coli ATCC 9637 assessed as microbial growth inhibition at 50 uM incubated for 20 hrs by broth microdilution method. It is filed as functional, organism-based. The method, boiled down: as §1
The test system of data set [16] is Escherichia coli. Briefly: Potentiation of colistin-induced antibacterial activity against Escherichia coli ATCC 9637 assessed as colistin MIC at 50 uM incubated for 20 hrs by susceptibility testing (reference value: 0.125 to 0.25 ug/ml). It is filed as functional. The method, boiled down:
as §2

The subject of data set [17] is Stenotrophomonas maltophilia. As to the kind of experiment: Potentiation of colistin-induced antibacterial activity against Stenotrophomonas maltophilia K279a infected in Galleria mellonella larva at 50 uM. It is filed as functional, organism-based. The method, boiled down:
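Larvae 300–400 mg, at least 15 per group, infected in last proleg with 1×10^4 cfu S. maltophilia K279a in PBS. After 60 min at 37 °C, chilled 15 min on ice, then injected with 5 μL PBS holding colistin at final 0.5 μg/mL, sulfonamide at final 50 μM, or both; 0.5% DMSO vehicle control. Kept at 37 °C, survival scored every 24 h for Kaplan-Meier curves. At least two larval batches.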

Data set [18] can be described thus: Toxicity in Galleria mellonella larva assessed as larval survival at 50 uM in presence of colistin.
In data set [19] the test system is Burkholderia cepacia. As to the kind of experiment: Inhibition of biofilm formation in Burkholderia cepacia R6193 clinical isolate at 0.05 mM incubated for 24 hrs by crystal violet method. It is filed as functional, organism-based. The method, boiled down: as §3
For data set [20], the system named is Acinetobacter baumannii. Briefly: Inhibition of biofilm formation in Acinetobacter baumannii ATCC 15308 at 0.05 mM incubated for 24 hrs by crystal violet method relative to control. It is filed as functional. The following applies: ATCC 15308, 24 h. The method, boiled down: as §3

As usually defined, the MIC is the lowest concentration found to suppress growth. One may read the inhibition as the relative decrease from the control value, in per cent. Consider `CCCCCCCCCc1ccccc1C(=O)NS(=O)(=O)c1ccc(I)cc1`, for which the “growth inhibition (GI)” value with Acinetobacter baumannii [1], with Pseudomonas aeruginosa [6] and in the data set on Escherichia coli [15] was “inactive” each time. The minimum inhibitory concentration (MIC) is over 128 µg/mL in the data set with Burkholderia multivorans [2]; over 256 µg/mL with Burkholderia cepacia [4]; 4 µg/mL in data set [5]; 2 µg/mL in the data set with Acinetobacter baumannii [10]; 8 µg/mL with Pseudomonas aeruginosa [12]; over 256 µg/mL in the data set with Burkholderia cenocepacia. In addition, the MIC in the data set on Escherichia coli [16] was over 1 µg/mL. The Activity result in data set [3] was “Non-Toxic”. The inhibition result (in [7]; with Pseudomonas aeruginosa [14]) was “inactive” each time. For the same molecule, the “growth inhibition (GI)” value (in the data set on Burkholderia multivorans [8]; in data set [13]) was “Active” in each case. Besides, the inhibition at 50 µM came to 35% in the data set with Burkholderia multivorans [9] and 68% with Escherichia coli [11].
Regarding `CCCCCCCCCc1ccccc1C(=O)NS(=O)(=O)C(C)(C)C`, the “growth inhibition (GI)” value in the data set on Acinetobacter baumannii [1], in the data set with Pseudomonas aeruginosa [6] and in the data set with Escherichia coli [15] was “inactive” each time. For the same molecule, the MIC was over 128 µg/mL in the data set on Burkholderia multivorans [2]; over 256 µg/mL in the data set with Burkholderia cepacia [4]; 0.5 µg/mL in data set [5]; 0.25 µg/mL in the data set with Acinetobacter baumannii [10]; 1 µg/mL in the data set on Pseudomonas aeruginosa [12]; over 256 µg/mL in the data set on Burkholderia cenocepacia. Besides, in the data set on Escherichia coli [16], the minimum inhibitory concentration (MIC) was 0.5 µg/mL. In addition, the Activity entry in data set [3] and in [18] was “Non-Toxic” in each case. Further, the inhibition entry (in data set [7]; in the data set on Pseudomonas aeruginosa [14]) was “inactive” throughout. In the data set with Burkholderia multivorans [9], this molecule registered an inhibition at 50 µM of over 35%. Further, the result in [17] was Active.
On to `CCCCCCCCCc1ccccc1C(=O)NS(C)(=O)=O`, for which the “growth inhibition (GI)” value with Acinetobacter baumannii [1], in the data set with Pseudomonas aeruginosa [6] and in the data set on Escherichia coli [15] was “inactive” throughout. For the same molecule, the MIC in the data set with Burkholderia multivorans [2] is over 128 µg/mL; in the data set with Burkholderia cepacia [4], over 256 µg/mL; in data set [5], 0.5 µg/mL; in the data set on Acinetobacter baumannii [10], 0.125 µg/mL; in the data set with Pseudomonas aeruginosa [12] it was 1 µg/mL; with Burkholderia cenocepacia, over 256 µg/mL. Moreover, the MIC in the data set with Escherichia coli [16] was found to be 0.125 µg/mL. In addition, the Activity entry in data set [3] is listed as “Non-Toxic”. Moreover, the inhibition result (in data set [7]; in the data set with Pseudomonas aeruginosa [14]) was “inactive” each time.
Turning to `CCCCCCCCCc1ccccc1C(=O)NS(=O)(=O)c1cccc(Br)c1`, the inhibition result (with Burkholderia cepacia [19]; in data set [7]; with Pseudomonas aeruginosa [14]) was “inactive” in each case. Further, the “growth inhibition (GI)” value in the data set on Acinetobacter baumannii [1], in the data set on Pseudomonas aeruginosa [6] and in the data set on Escherichia coli [15] was “inactive” in each case. The MIC with Burkholderia multivorans [2] is over 128 µg/mL; in the data set with Burkholderia cepacia [4] it was over 256 µg/mL; in [5] it was 4 µg/mL; in the data set on Acinetobacter baumannii [10] it was 1 µg/mL; with Pseudomonas aeruginosa [12], 4 µg/mL; in the data set on Burkholderia cenocepacia it was over 256 µg/mL. Also, the minimal inhibitory concentration (MIC) with Escherichia coli [16] was over 1 µg/mL. The Activity result in [3] is recorded as “Non-Toxic”. Also, the inhibition at 50 µM with Burkholderia multivorans [9] turned out to be 41%; in the data set on Escherichia coli [11], 63%; with Acinetobacter baumannii [20], 1.5%. Besides, in data set [13], the “growth inhibition (GI)” value was “Active”.
In the case of `CCCCCCCCCc1ccccc1C(=O)NS(=O)(=O)c1ccc(F)cc1`, the “growth inhibition (GI)” value with Acinetobacter baumannii [1], with Pseudomonas aeruginosa [6] and in the data set on Escherichia coli [15] was “inactive” throughout. Moreover, the MIC in the data set on Burkholderia multivorans [2] is over 128 µg/mL; in the data set with Burkholderia cepacia [4], over 256 µg/mL; in data set [5] it was 0.5 µg/mL; with Acinetobacter baumannii [10], 0.25 µg/mL; in the data set with Pseudomonas aeruginosa [12] it was 1 µg/mL; in the data set with Burkholderia cenocepacia it was over 256 µg/mL. Moreover, the minimal inhibitory concentration (MIC) with Escherichia coli [16] is 0.5 µg/mL. In addition, the inhibition result (in data set [7]; in the data set with Pseudomonas aeruginosa [14]) was “inactive” each time. Also, the inhibition at 50 µM with Burkholderia multivorans [9] was found to be 27%; in the data set on Escherichia coli [11], 22%; in the data set on Acinetobacter baumannii [20], 25%.
As for `CCCCCCCCCc1ccccc1C(=O)NS(=O)(=O)c1ccc(Br)cc1`, the inhibition result (in the data set with Burkholderia cepacia [19]; in data set [7]; in the data set on Pseudomonas aeruginosa [14]) was “inactive” throughout. Besides, the “growth inhibition (GI)” value in the data set with Acinetobacter baumannii [1], in the data set with Pseudomonas aeruginosa [6] and with Escherichia coli [15] was “inactive” in each case. Besides, the minimum inhibitory concentration (MIC) in the data set with Burkholderia multivorans [2] is over 128 µg/mL; with Burkholderia cepacia [4], over 256 µg/mL; in data set [5], 2 µg/mL; in the data set on Acinetobacter baumannii [10], 2 µg/mL; with Pseudomonas aeruginosa [12], 8 µg/mL; in the data set with Burkholderia cenocepacia it was over 256 µg/mL. Also, the minimum inhibitory concentration (MIC) in the data set with Escherichia coli [16] is over 1 µg/mL. For the same molecule, the inhibition at 50 µM with Burkholderia multivorans [9] is 31%; in the data set on Escherichia coli [11] it was over 59%; in the data set with Acinetobacter baumannii [20], 8%.
